From PubChem BioAssay
APJ agonist = agonists of human apelin receptor APJ, primary screen, CHO-K1 cells, PathHunter beta-arrestin, luminescence; P35414; 0% DMSO wells, 100% apelin; activation, % at 20 µM; 330,000 compounds, 0.11% hits; AID 2520, 2010;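 active = activation more than six SD over the plate average, tested at 20 µM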;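 also: 0% = DMSO alone and 100% = apelin-13 at 10 nM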
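system = engineered CHO-K1 APJ arrestin reporter cells | input = 1000 cells per well | timing = overnight seeding, 90 min compound at 25 °C, 1 h detection | measured by = enzyme-fragment complementation luminescence | read-out = beta-arrestin recruitment to APJ as agonist activity, luminescent signal | control set = negative DMSO alone, positive Apelin-13 at 10 nM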
CCR6 antag = CCR6 receptor antagonists, primary screen, cell-based, CHO-K1, luminescence, beta-arrestin, uHTS. C-C chemokine receptor type 6 (Homo sapiens), P51684. CHO-K1 CCR6 PathHunter beta-arrestin, CCL20-stimulated. 340,000 compounds, 0.49% hits. inhibition, % at 20 µM;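 active = compounds whose inhibition of the agonist-driven luminescence signal at 20 µM reaches about 50%, limit read from the data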;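 also: cells stimulated with CCL20 at 14 nM final; plate controls were DMSO with CCL20 for no effect and DMSO without agonist for full effect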
Target sequence (P51684 whole entry, looked up): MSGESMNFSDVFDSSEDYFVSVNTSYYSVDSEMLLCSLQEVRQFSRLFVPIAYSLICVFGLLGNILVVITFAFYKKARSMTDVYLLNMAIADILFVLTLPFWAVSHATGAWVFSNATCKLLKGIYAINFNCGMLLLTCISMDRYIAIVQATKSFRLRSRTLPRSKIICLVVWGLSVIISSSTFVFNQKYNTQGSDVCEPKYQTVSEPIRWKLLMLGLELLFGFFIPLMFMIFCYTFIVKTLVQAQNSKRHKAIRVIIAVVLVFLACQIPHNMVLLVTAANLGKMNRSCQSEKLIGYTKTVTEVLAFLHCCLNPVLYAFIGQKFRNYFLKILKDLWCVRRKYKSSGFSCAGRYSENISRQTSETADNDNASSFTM
B2AR ag = beta2AR agonists driving receptor internalization, primary screen, cell-based, FAP fluorogen, flow cytometry. response, % (no concentration beside the values). AID 504454, 2011. 340,000 compounds, 0.43% hits. Beta-2 adrenergic receptor (Homo sapiens), P07550. Am2.2-beta2AR cells;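 active = response above a set limit, near 3 SD of response in nonfluorescent compounds, cut at about 42% in these data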
EBI2 antag = EBI2 receptor antagonists, beta-arrestin recruitment, primary screen, cell-based, luminescence, 7a,25-OHC stimulation, uHTS. 7a,25-OHC stimulated. inhibition, % at 5 µM. 360,000 compounds, 0.81% hits; in the data active = inhibition above about 38%;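 also: enzyme fragment complementation signal reports receptor beta-arrestin coupling in cells; 0% = agonist plus DMSO wells and 100% = wells without agonist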
CXCR6 block = CXCR6 receptor inhibitors, primary screen, cell-based, beta-arrestin, luminescence, CHO-K1 PathHunter, 1536-well | C-X-C chemokine receptor type 6 (Homo sapiens), O00574 | inhibition, % at 20 µM | 360,000 compounds, 0.36% hits | AID 602244, 2012; in the data active = inhibition above about 34%, passing the limit was not always enough;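 also: antagonist mode with CXCL16 agonist at 10 nM final; 0% = 10 nM CXCL16 with DMSO and 100% = unstimulated wells without agonist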
APJ antagonist = antagonists of human apelin receptor APJ, primary screen, CHO-K1 cells, beta-arrestin complementation, luminescence; P35414; inhibition, % at 20 µM; 330,000 compounds, 0.32% hits;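 active = inhibition above about 40% at 20 µM, limit read from the data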;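 also: cells challenged with 10 nM apelin-13 agonist together with compound; plate controls were apelin-13 plus DMSO wells for no effect and DMSO wells lacking apelin-13 for full effect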
B2AR ag CP1 = beta2AR agonists via receptor internalization, confirmation, cell-based, FAP fluorogen, flow cytometry, single point, cherry pick 1; Am2.2-beta2AR cells, FAP surface receptor; active compounds read low; shares compounds with B2AR ag; 1,100 compounds, 25% hits; percent response (surface receptor), % at 10 µM; AID 540358, 2011;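 active = surface receptor percent response at or below 58%, roughly 3 SD from nonfluorescent compounds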
FAP fluor counter = flagged in Am2.2 fluorescence counterscreen for beta-2AR agonists | shares compounds with B2AR ag | Am2.2 cells, FAP fluorogen flow cytometry; active compounds read low | calls only at 10 µM | 1,100 tested, under 10 active;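 active = percent response below a set limit in fluorescence channel 1 and below 50% in channel 8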
Starred values were filed as active, the others as inactive; i = inactive; / = no result shown. Rows were chosen to be rich in hits. Some 1.8% of all compounds tested hit in one or more screens of this group.

SMILES | APJ agonist | CCR6 antag | B2AR ag | EBI2 antag | CXCR6 block | APJ antagonist | B2AR ag CP1 | FAP fluor counter
COc1ccccc1-c1cc(C(F)(F)F)nc(S(=O)(=O)CCCC(=O)N2CCCCC2C)n1 (centres undefined) | 5 | 12 | 35 | 20 | 36 | -11 | 66 | i
C[C@@H]1CN([C@@H](C)CO)S(=O)(=O)c2ccc(Br)cc2O[C@H]1CN(C)Cc1ccc(-c2ccccc2)cc1 | / | / | / | 21 | -5 | / | / | /
O=C(c1ccc(Cl)c(Cl)c1)N1CCN(c2ccccn2)CC1 | 2 | 11 | -7 | 23 | 6 | -10 | / | /
O=C(Nc1ccc2nc(SCc3ccc(Cl)cc3)sc2c1)c1ccccc1C(=O)N1CCOCC1 | 0 | -9 | 107* | 16 | -3 | 9 | 17* | i
Cc1cc(C)cc(NC(=O)C(OC(=O)c2sccc2C)c2ccccc2)c1 (centres undefined) | -3 | 4 | 64* | 18 | -2 | -13 | 95 | i
COc1ccc(CN2CCC(Oc3ccc(C(=O)N4CCCC4)cc3)CC2)c(F)c1 | -2 | -3 | 26 | -5 | 7 | 11 | 107 | i
Cc1ccc(C(=O)OCC(=O)Nc2nc(-c3ccccc3)cs2)cc1NC(=O)c1ccco1 | 1 | 9 | 54* | -14 | -4 | -3 | 38* | i
Cc1ccc(-c2nc(NC(=O)c3nn(C)cc3[N+](=O)[O-])sc2C)cc1C | 1 | 1 | 80* | 27 | 6 | -5 | 48* | i
CCOC(=O)N1C/C(=C\c2ccccc2)C(=O)/C(=C/c2ccccc2)C1 | / | 39 | 35 | 31 | 30 | / | / | /
CCn1nc(NS(=O)(=O)c2ccc(C)cc2)c2cc3ccccc3nc21 | -4 | 10 | 8 | -6 | 3 | -19 | 120 | i
CC(=Cc1ccccc1)C(=O)c1ccccc1 | / | / | / | -8 | -4 | / | / | /
Cc1ccc(-c2nc(NC(=O)c3nn(C)cc3[N+](=O)[O-])sc2C)cc1 | 0 | 9 | 104* | 27 | 3 | -6 | 9.7* | i
COc1cc(C(=O)Nc2ccc(S(=O)(=O)N3CCCCC3)cc2)ccc1OCC(=O)N1CCOCC1 | / | 15 | -4 | 1 | 0 | / | / | /
CC(=O)Nc1ccc(NCCc2ccco2)cc1 | / | / | / | -13 | -1 | / | / | /
Cc1cccc(C(=O)OCC(=O)N2CCCCCC2)c1C | -1 | 9 | 1 | -1 | 2 | -10 | / | /
Cc1ccc(NC(=O)CN2C(=O)/C(=C3\SC(=S)N(C4CCS(=O)(=O)C4)C3=O)c3ccccc32)cc1 (centres undefined) | / | 44 | 49* | 6 | 1 | / | 83 | i
O=C(c1ccc([N+](=O)[O-])s1)N1CCN(c2ccc(C(F)(F)F)cn2)CC1 | 5 | -17 | 84* | 0 | -22 | -42 | 109 | i
CN(C)CC/C=C1\c2ccccc2Sc2ccc(Cl)cc21 | -5 | 7 | 53* | -3 | -4 | 16 | 97 | i
CS(=O)(=O)Nc1cccc2cccnc12 | -4 | 21 | 15 | -2 | 20 | 25 | / | /
CC(=O)N1CCc2cc(C(=O)CN3CCN(c4cccc(Cl)c4)CC3)ccc21 | -4 | 1 | 57* | 0 | 2 | 3 | 9.1* | i
CCN(C[C@H]1N[C@@](CC)(C(=O)OC)[C@H]2C(=O)N(Cc3ccccc3)C(=O)[C@@H]12)C(=O)NC(C)C | -4 | -12 | 1 | -3 | -1 | 5 | / | /
CN(CC(=O)N1CCN(c2ncccn2)CC1)S(=O)(=O)c1ccc(Cl)cc1 | 0 | -44 | 112* | -13 | -2 | -5 | 28* | i
NS(=O)(=O)c1ccc(N2N=C(c3ccccc3)CC2c2ccccc2Cl)cc1 (centres undefined) | / | 18 | 8 | 3 | -1 | / | / | /
CC1=CN2C(=N)/C(=C/c3ccc(C)o3)C(=O)N=C2S1 | -6 | 29 | -9 | -12 | 13 | 19 | / | /
Nc1cccc(C#Cc2ccc3c(=O)c4ccccc4oc3c2)c1 | 0 | 1 | 48* | 4 | 10 | 2 | 28* | i
SMILES | APJ agonist | CCR6 antag | B2AR ag | EBI2 antag | CXCR6 block | APJ antagonist | B2AR ag CP1 | FAP fluor counter
O=C(CSc1ccccn1)c1ccc2c(c1)OCO2 | -1 | 17 | 53* | -2 | -6 | -7 | 94 | i
COc1ccc(CN(C(=O)/C=C/C(=O)c2ccc(OC)cc2O)C(C(=O)NC2CCCCC2)c2ccncc2)cc1 (centres undefined) | -5 | 2 | 1 | 11 | 5 | 9 | / | /
COc1ccc(Cl)cc1CN1C(=O)C(Cc2ccccc2)ON=C1C (centres undefined) | / | / | / | 5 | 1 | / | / | /
CNCC[C@H](Oc1cccc2ccccc12)c1cccs1 | 0 | 13 | 50* | -7 | 1 | -5 | 102 | i
CCCNC(=O)c1cc(C2CCCN(C(=O)c3ccc(NC(C)=O)cc3)C2)on1 (centres undefined) | / | / | / | -12 | 5 | / | / | /
c1ccc(CN2CCN(c3nc(NCc4ccco4)c4ccccc4n3)CC2)cc1 | 1 | 18 | 9 | 23 | 12 | -4 | 102 | i
O=C1CSC(c2cccc(F)c2)N1c1ccccc1 (centres undefined) | -4 | 4 | 4 | 2 | 3 | 16 | / | /
CCn1nc(NS(=O)(=O)c2ccc(NC(C)=O)cc2)c2cc3ccccc3nc21 | -3 | 34 | 53* | -1 | 17 | 16 | 101 | i
Cc1ccc(NC(=O)CSc2ccc3nnc(CCNC(=O)c4ccccc4)n3n2)c(C)c1 | -1 | -3 | 62* | -1 | -4 | -7 | 111 | i
CC1S/C(=N/N=C/c2ccco2)N(Cc2ccccc2)C1=O (centres undefined) | -2 | 13 | 1 | 27 | 6 | -12 | / | /
COc1ccc(-c2nc3scc(-c4ccc(OC)c(OC)c4)c3c(=O)o2)cc1 | 9 | -20 | 51* | 21 | -2 | 1 | 88 | i
CC(=O)Nc1nc(-c2ccccc2)c(-c2ccccc2)o1 | -8 | 7 | -19 | -11 | -7 | -6 | / | /
FC(F)(F)c1cccc(NC(=S)NNC(=S)Nc2ccc(Cl)cc2)c1 | -2 | / | / | / | / | 0 | / | /
C/C=C(/C(=C/C)c1ccc(O)cc1)c1ccc(O)cc1 | 8 | -21 | -15 | 26 | -8 | 20 | 108 | i
CCCS(=O)(=O)NC(=O)C1(C)CCCN(C(=O)c2ccco2)C1 (centres undefined) | / | / | / | -7 | -3 | / | / | /
